T cruzi inh: T. cruzi replication inhibition; T. cruzi beta-gal in NIH3T3, luminescence, 90 h; inhibition, % (no concentration beside the values); hit rate 1.4% among 300,000;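 active = mean inhibition across valid replicates above about 55%, limit read from the data; inconclusive = mean below that limit but half or more replicates reach it; inactive = mean below it, under half of replicates reach it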;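 also: signal also drops with host cell toxicity which is not excluded here; higher percent means less beta-gal luminescence so fewer parasites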
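System – NIH/3T3 host cells with β-galactosidase reporter T. cruzi · Doses – single 50 nL compound addition per well in DMSO · Reagent – 5000 T. cruzi trypomastigotes/well · Medium – Low-serum DMEM with 2% FBS · Timing – ≥90 h infection period, 3 h prior cell attachment · Evaluation – parasite load inhibition, % · Technique – GalScreen luminescence, 60 min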
CSC inhib: blocks cancer stem cells. cancer stem cell-like cells viability, luminescence. inhibition, % at 7.5 µM. hit rate 1.1% among 300,000. AID 2717; in the data active = inhibition above about 75%; inconclusive = no clear call, values can overlap the other calls; tested in HMLE shEcad cells
NALP3 yeast inh: NALP3 inhibition in yeast; Yeast reconstituted NLRP3/ASC/caspase-1, beta-gal luminescence, 24 h; hit rate 0.39% among 330,000; inhibition, % at 10 µM; AID 2825;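 active = inhibition of 50% or more; inactive = inhibition below 50%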
Mdm2 MdmX PPI: human Mdm2/MdmX binding inhibition. inhibition, % at 8 µM. hit rate 3% among 330,000. SaOS-2 split-luciferase Mdm2/MdmX complementation, luminescence. AID 485346. O15151+Q00987;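 active = inhibition of at least 50% at 8 µM in the primary screen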
Target sequence (O15151 whole entry, looked up): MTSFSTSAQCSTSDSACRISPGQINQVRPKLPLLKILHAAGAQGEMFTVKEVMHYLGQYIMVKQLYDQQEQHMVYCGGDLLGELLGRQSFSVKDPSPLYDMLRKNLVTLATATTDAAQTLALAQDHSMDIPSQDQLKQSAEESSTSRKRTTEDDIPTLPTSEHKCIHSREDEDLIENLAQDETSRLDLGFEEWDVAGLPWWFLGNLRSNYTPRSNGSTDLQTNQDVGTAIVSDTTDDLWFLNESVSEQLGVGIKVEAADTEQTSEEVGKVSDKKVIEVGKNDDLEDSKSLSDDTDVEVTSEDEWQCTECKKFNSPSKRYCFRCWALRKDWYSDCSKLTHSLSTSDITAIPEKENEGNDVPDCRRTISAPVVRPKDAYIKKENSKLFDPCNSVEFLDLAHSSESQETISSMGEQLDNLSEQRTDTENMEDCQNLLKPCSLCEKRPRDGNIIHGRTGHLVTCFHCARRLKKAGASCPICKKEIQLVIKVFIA
Target sequence (Q00987 whole entry, looked up): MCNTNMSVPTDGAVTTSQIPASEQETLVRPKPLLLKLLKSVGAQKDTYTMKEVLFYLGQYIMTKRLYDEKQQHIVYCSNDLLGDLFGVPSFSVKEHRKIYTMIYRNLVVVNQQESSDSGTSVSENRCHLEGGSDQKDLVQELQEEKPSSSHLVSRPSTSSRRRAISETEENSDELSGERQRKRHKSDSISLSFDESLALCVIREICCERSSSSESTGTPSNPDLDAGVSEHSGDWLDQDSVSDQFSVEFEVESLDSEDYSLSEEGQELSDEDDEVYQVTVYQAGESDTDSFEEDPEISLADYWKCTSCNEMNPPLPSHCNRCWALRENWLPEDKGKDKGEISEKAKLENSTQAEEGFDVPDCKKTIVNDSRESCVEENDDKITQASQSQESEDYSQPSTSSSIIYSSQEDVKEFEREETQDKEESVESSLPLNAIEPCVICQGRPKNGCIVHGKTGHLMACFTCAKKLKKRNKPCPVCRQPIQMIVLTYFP
Calb FLC: C. albicans growth modulation with fluconazole | C. albicans CaCi-2 + fluconazole, Alamar Blue growth, 48 h | growth inhibition, % (no concentration beside the values) | hit rate 0.57% among 300,000 | AID 1979;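 active = growth inhibition above about 58% in most replicates, limit read from the data, passing the limit was not always enough; inconclusive = exactly half the replicates above a set limit; inactive = most replicates below a set limit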;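 also: all wells also contain fluconazole at 8 µg/ml as a sub-toxic cotreatment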
Beta apoptosis: blocks beta cell apoptosis | hit rate 0.8% among 300,000 | INS-1E cytokine-induced death, ATP luminescence, 48 h; percent of positive-control rescue, neutral wells zero | AID 435005 | protection from apoptosis, % (test concentration not listed);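 active = Every replicate reaches about 75%, or at least half do and their mean reaches it too, limit read from the data; inconclusive = At least half of replicates reach the limit but their mean does not; inactive = Under half of replicates reach the limit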;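 also: higher means more ATP so stronger rescue from cytokine killing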
Large screens that a line does not name were inactive. In the library only some 5.3% were active in any assay of this set; here they are far more common.

O=C(NCCN1CCCC1)c1ccc2c(c1)N(Cc1cccc(Cl)c1)C(=O)c1ccccc1S2(=O)=O	CSC inhib 107
COc1ccccc1C1CCN(Cc2ccccc2)CC1	none (no result: CSC inhib, Beta apoptosis)
O=C(CCCOc1ccccc1)OCn1nnc2ccccc2c1=O	none
O=C1[C@H]2[C@@H](c3ccc(Cl)cc3)N3C(=O)N(c4cccc(Br)c4)C(=O)[C@@]3(Cc3ccc(Cl)cc3)[C@H]2C(=O)N1C1CCCCC1	T cruzi inh 65
CCOC(=O)C(C)(C)Sc1nc2c(cnn2-c2ccc(F)cc2)c(=O)[nH]1	none
Cc1cnc(NC(=O)c2nn(C)cc2[N+](=O)[O-])s1	none (no result: CSC inhib, Beta apoptosis)
Cc1ccc(C(C)C)c(OCC(O)CN2CCc3ccccc3C2)c1 (stereo not given)	Beta apoptosis 98
COc1ccc(Cc2noc(CN3CCN(Cc4cccc(Cl)c4)CC3)n2)cc1OC	T cruzi inh 60, Calb FLC inconclusive
CCOC(=O)C(=CNc1cc(C)nn1-c1ccc(Cl)cc1)C(=O)OCC	none
Cc1cc(C)c[n+](-c2nc([O-])sc2C=O)c1	none
COc1ccc(-c2nc(CN3CCCC(C(=O)NC4CCCC4)C3)c(C)o2)cc1 (stereo not given)	none
CC(C(=O)Nc1sc2c(c1C(=O)NCc1ccco1)CCCC2)N1C(=O)c2ccccc2C1=O (stereo not given)	none
Cc1[nH]n(-c2ccccc2)c(=O)c1N=Nc1ccccc1C(=O)N1CCOCC1	none
Cc1ccc(C)c(OCc2ccc(C(=O)Nc3ccc([N+](=O)[O-])cn3)o2)c1	none (no result: T cruzi inh, Calb FLC)
O=C1NC(=O)/C(=C\c2ccc(Br)o2)S1	T cruzi inh 68.6, Calb FLC 86.5
O=C(CSc1nnc(-c2ccccn2)o1)Nc1ccccc1	none
CC(C)c1cc(C(C)C)c(S(=O)(=O)N2c3ccccc3[C@]3(Br)C[C@H]4C(=O)N[C@@H](Cc5ccccc5)C(=O)N4[C@H]23)c(C(C)C)c1	T cruzi inh 55 (no result: CSC inhib, NALP3 yeast inh, Mdm2 MdmX PPI, Beta apoptosis)
CCCn1c2ccc(F)cc2c2nnc(SCCN3CCCCC3)nc21	none
CCOC(=O)C1=C(c2ccccc2)Nc2ncnn2C1c1ccc(C(=O)O)cc1 (stereo not given)	none
Cc1c(/C=N\NC(=O)C2COc3ccc(C(C)(C)C)cc3O2)c2ccccc2n1C (stereo not given)	T cruzi inh 66 (no result: CSC inhib, Beta apoptosis)
Cc1ccc(OC/C(O)=C(\C#N)c2nc3ccccc3s2)cc1	CSC inhib 78
COC(=O)c1ccc(/C=C2\Oc3ccccc3NC2=O)cc1	none
CCN1CCN(CCOc2cccc(Cl)c2Cl)CC1	T cruzi inh 78 (no result: Beta apoptosis)
COc1cc2c(cc1OC)[C@@H](NC(=O)Cc1ccc(F)cc1)[C@H](OCc1ccccc1)C2	none (no result: T cruzi inh, CSC inhib, NALP3 yeast inh, Calb FLC, Beta apoptosis)
CC(C)c1ccc(NC(=O)NC2CCN(CC(=O)Nc3cccc4ccccc34)CC2)cc1	T cruzi inh 56
CCc1ccc2[nH]c(=O)c(CN(CCCN3CCOCC3)C(=O)Nc3ccc(Cl)cc3)cc2c1	Calb FLC inconclusive
CC(=O)c1c(C)[nH]c(C(=O)Nc2nc(-c3ccc(Cl)cc3)cs2)c1C	none
O=C(Nc1cccc2ccccc12)c1ccc([N+](=O)[O-])o1	Calb FLC 86
CC(=O)N(Cc1ccc(F)cc1)c1cccc(C)c1C	none
CC(C)(C)c1ccc(C(=O)NC2CCN(Cc3ccccc3)CC2)cc1	none
CC(C)CC(=O)NC(NC(=S)Nc1cccc2cccnc12)C(Cl)(Cl)Cl (stereo not given)	none
C=CCNC(=S)N/N=C(\C)c1cccc(NC(C)=O)c1	none
CCOC(=O)c1ccc(-n2ccnc2)c(NC(=O)c2cccc(Br)c2)c1	T cruzi inh 63
CC(C)(C)c1ccc2c(c1)OC(C(=O)N/N=C\c1ccc[nH]1)CO2 (stereo not given)	CSC inhib 119
COc1ccc(N=Nc2cc(C)c(O)c(CN3CCCCC3)c2)cc1	none
Cc1ccc(OCC(=O)N(C)Cc2ccccc2)c([N+](=O)[O-])n1	none
CC(Sc1nnc(NCc2ccccc2)s1)C(=O)Nc1ccc2c(c1)C(=O)c1ccccc1C2=O (stereo not given)	none
C/C(=N\NC(=O)c1cccc2ccccc12)c1cccs1	none
Cn1c(N2CCCCC2)nc2c1c(=O)[nH]c(=O)n2C	none
NC(=O)c1cc2cc(Cl)ccc2o/c1=N/NC(=O)c1cccs1	none
C/C(=C\C(=O)c1ccccc1)Nc1ccc(N2CCOCC2)cc1	T cruzi inh 64.2
OCCN1CCN(C2CCC(c3ccc(F)cc3)c3ccc(F)cc32)CC1 (stereo not given)	CSC inhib 83
COc1ccc(C)cc1NC(=O)C(Sc1nnnn1C)c1ccccc1 (stereo not given)	Calb FLC 95
CC(=O)c1ccc(N2CCN(C(=O)c3cc(-c4cccnc4)nc4ccc(Br)cc34)CC2)cc1	T cruzi inh 59
Cc1ccc(-c2nnn(CC(=O)NC3CCN(Cc4ccccc4)CC3)n2)cc1	T cruzi inh 66
Cc1ccc(C(=O)C[n+]2cccc3ccccc32)cc1	T cruzi inh 59.2
Cc1ccc(C(=O)N/N=C\C=C\c2ccc(Br)cc2)cn1	none
Cc1ccc(-c2nc(Nc3ccc(N4CCOCC4)cc3)c3ccccc3n2)cc1	CSC inhib 90
Cc1ccc(C)c(-c2nnc(NC(=O)c3ccco3)o2)c1	Calb FLC 83
COc1cc(OC)cc(C(C(=O)NCc2ccccc2)N(Cc2ccco2)C(=O)c2ccno2)c1 (stereo not given)	none
O=C(O)c1cc(-c2ccc3c(c2)OCO3)nc2ccc(Cl)cc12	none
O=C(CSc1ccccc1)Nc1ccc(S(=O)(=O)NCC2CCCO2)cc1 (stereo not given)	none
O=[N+]([O-])c1ccc(C2CCCC/C2=N\OCc2cccc(F)c2)c([N+](=O)[O-])c1 (stereo not given)	T cruzi inh 62
Cc1cc(Br)ccc1OCCN1CCCC1	T cruzi inh 73
O=C(Nc1ccncc1)c1ccc(Br)cc1	Calb FLC 93
Cc1nc2sc3c(c2c(=O)n1N)CCC3	none
Cc1ccc(NC(=S)N/N=C/c2c(Cl)cccc2Cl)c(C)c1	CSC inhib 101
Cc1ccc(S(=O)(=O)NCC(=O)N2CCN(c3ccc(F)cc3)CC2)cc1	none
CCOc1ccc(C(=S)N2CCCC2)c(OCC)c1	none
COc1ccc2cc3c(N)c(C(=O)N4CCCC4)sc3nc2c1	none
COc1cccc(/C=C2\SC(=S)N(CCCC(=O)Nc3ccc(C(=O)O)cc3)C2=O)c1	none
O=[N+]([O-])c1cc(-c2nnc(C34CC5CC(CC(C5)C3)C4)o2)cc([N+](=O)[O-])c1	T cruzi inh 57 (no result: Beta apoptosis)
CC(C)(C)c1ccc2c(c1)OC(C(=O)N/N=C/c1ccc([N+](=O)[O-])o1)CO2 (stereo not given)	T cruzi inh 60
Cc1ccc(N/C(N)=N/c2nc(CSc3nnc(N)s3)cc(=O)[nH]2)cc1	none
COc1ccc(-c2cc([C@H]3[C@H]4C=CC[C@@H](C)[C@@H]4C(=O)N3Cc3ccccc3)ccc2F)cc1	CSC inhib 77
O=C(C[n+]1cc(-c2ccc(Cl)c(Cl)c2)n2c1CCC2)N1c2ccccc2Sc2ccccc21	T cruzi inh 54.5, Calb FLC 107.5
COC(=O)C(Cc1c[nH]c2ccccc12)NC(=O)c1cccs1 (stereo not given)	none
CCN(CC)c1nc2ccccc2n2cnnc12	none
Fc1ccc2c(c1)Sc1ccc(Cl)cc1CC2N1CCN(CCC2OCCO2)CC1 (stereo not given)	none
CC1Cc2ccccc2N1C(=O)CN(C)CC(=O)Nc1ccc(OC(F)(F)F)cc1 (stereo not given)	none (no result: T cruzi inh, CSC inhib, Calb FLC)
O=S1(=O)N=C(N/N=C/c2ccco2)c2ccccc21	none

Bioassay records: PubChem, several laboratories
